From ChEMBL document CHEMBL2177069, “Novel peptidomimetic compounds containing redox active chalcogens and quinones as potential anticancer agents” (Eur J Med Chem, 2012)

Assays:
[1] = tested on: Saccharomyces cerevisiae; test: Growth inhibition of COX17-deficient Saccharomyces cerevisiae YLL009C mutant at 20 ug/disc after 24 to 48 hrs by agar diffusion assay; type: functional; conditions: read-out: DIZ
Procedure, shortened: (§1)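 S. cerevisiae deletion mutants or wild type grown on YPD, seeded into liquid agar medium at an optical density of 0.1. 6 mm paper discs soaked with methanolic compound solution were placed on the plates and incubated at 30 °C. Growth was checked after 1 and 2 days, and the inhibition zone diameter was recorded in mm.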

[2] = tested on: Saccharomyces cerevisiae; test: Growth inhibition of GSH2-deficient Saccharomyces cerevisiae YOL049W mutant at 20 ug/disc after 24 to 48 hrs by agar diffusion assay; type: functional; conditions: read-out: DIZ; procedure, shortened: as §1
[3] = tested on: Saccharomyces cerevisiae; test: Growth inhibition of RCK1-deficient Saccharomyces cerevisiae YGL158W mutant at 20 ug/disc after 24 to 48 hrs by agar diffusion assay; type: functional; conditions: read-out: DIZ; procedure, shortened: as §1
[4] = tested on: Saccharomyces cerevisiae; test: Growth inhibition of GTT2-deficient Saccharomyces cerevisiae YLL060C mutant at 20 ug/disc after 24 to 48 hrs by agar diffusion assay; type: functional; conditions: read-out: DIZ; procedure, shortened: as §1
[5] = tested on: Saccharomyces cerevisiae; test: Growth inhibition of POS5-deficient Saccharomyces cerevisiae YPL188W mutant at 20 ug/disc after 24 to 48 hrs by agar diffusion assay; type: functional; conditions: read-out: DIZ; procedure, shortened: as §1
[6] = tested on: Saccharomyces cerevisiae; test: Growth inhibition of WSC4-deficient Saccharomyces cerevisiae YHL028W mutant at 20 ug/disc 24 to 48 hrs by agar diffusion assay; type: functional; conditions: read-out: DIZ; procedure, shortened: as §1
[7] = tested on: Saccharomyces cerevisiae; test: Growth inhibition of SOD1-deficient Saccharomyces cerevisiae YJR104C mutant at 20 ug/disc after 24 to 48 hrs by agar diffusion assay; type: functional; conditions: read-out: DIZ; procedure, shortened: as §1
[8] = tested on: A498; test: Cytotoxicity against human A498 cells after 24 hrs by MTT assay; type: functional, cell-based; conditions: A498, 24 h
Procedure, shortened: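 MTT assay. Cells were seeded at 50,000 cells/mL in medium with 10% fetal calf serum and grown for two days at 37 °C, 10% CO2. Serial dilutions of compound were then added for 24 h. MTT was added (final 0.5 mg/mL) for 2 h, and the formazan was pelleted, washed, dissolved in isopropanol with 0.4% HCl and read at 590 nm. IC50 is the concentration giving 50% of untreated-control absorbance, taken from dose-response curves; mean of two parallel experiments.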

[9] = tested on: MDA-MB-468; test: Cytotoxicity against human MDA-MB-468 cells; type: functional
[10] = tested on: T47D; test: Cytotoxicity against human T47D cells; type: functional
[11] = tested on: MCF7; test: Cytotoxicity against human MCF7 cells; type: functional
[12] = tested on: PC-3; test: Cytotoxicity against human PC3 cells; type: functional
[13] = tested on: SN12C; test: Cytotoxicity against human SN12C cells; type: functional
[14] = tested on: A498; test: Cytotoxicity against human A498 cells; type: functional
[15] = Cytotoxicity against human 786-O cells; type: functional
[16] = tested on: SK-OV-3; test: Cytotoxicity against human SKOV3 cells; type: functional
[17] = tested on: OVCAR-8; test: Cytotoxicity against human OVCAR8 cells; type: functional
[18] = tested on: NCI/ADR-RES; test: Cytotoxicity against human NCI/ADR-RES cells; type: functional
[19] = tested on: OVCAR-4; test: Cytotoxicity against human OVCAR4 cells; type: functional
[20] = tested on: OVCAR-5; test: Cytotoxicity against human OVCAR5 cells; type: functional
[21] = tested on: IGROV-1; test: Cytotoxicity against human IGROV1 cells; type: functional
[22] = tested on: OVCAR-3; test: Cytotoxicity against human OVCAR3 cells; type: functional

Question: With CC1=C(SCCC(=O)OC(C[Se]C2=C(C)C(=O)c3ccccc3C2=O)C(=O)NCCCCCC(=O)OCc2ccccc2)C(=O)c2ccccc2C1=O (stereo not given) as the compound, how does the zone of inhibition at 20 µg/disc [1] read?
Answer: 11 mm

Question: And the zone of inhibition at 20 µg/disc [2]?
Answer: 10 mm

Question: What about the zone of inhibition at 20 µg/disc [3] of the same compound?
Answer: 10 mm

Question: What about the zone of inhibition at 20 µg/disc [4] of the same compound?
Answer: 12 mm

Question: And the zone of inhibition at 20 µg/disc [5]?
Answer: 10 mm

Question: What about the zone of inhibition at 20 µg/disc [6] of the same compound?
Answer: 16 mm

Question: What about the zone of inhibition at 20 µg/disc [7] of the same compound?
Answer: 16 mm

Question: What about the IC50 [8] of the same compound?
Answer: 5 µM

Question: What about the GI50 [9] of the same compound?
Answer: 3.02 µM

Question: What about the LC50 [9] of the same compound?
Answer: 37.2 µM

Question: What about the TGI ([9]; read-out: pTGI (converted)) of the same compound?
Answer: 8.51 µM

Question: And the GI50 [10]?
Answer: 17.8 µM

Question: What about the LC50 [10] of the same compound?
Answer: > 100 µM

Question: And the TGI ([10]; read-out: pTGI (converted))?
Answer: 51.3 µM

Question: What about the GI50 [11] of the same compound?
Answer: 4.79 µM

Question: And the LC50 [11]?
Answer: > 100 µM

Question: What about the TGI ([11]; read-out: pTGI (converted)) of the same compound?
Answer: 29.5 µM

Question: What about the GI50 [12] of the same compound?
Answer: 2.57 µM

Question: What about the LC50 [12] of the same compound?
Answer: 55 µM

Question: What about the TGI ([12]; read-out: pTGI (converted)) of the same compound?
Answer: 9.12 µM

Question: And the GI50 [13]?
Answer: 4.68 µM

Question: What about the LC50 [13] of the same compound?
Answer: 57.5 µM

Question: And the TGI ([13]; read-out: pTGI (converted))?
Answer: 16.6 µM

Question: What about the GI50 [14] of the same compound?
Answer: 12 µM

Question: And the LC50 (50% lethal concentration) [14]?
Answer: > 100 µM

Question: And the TGI ([14]; read-out: pTGI (converted))?
Answer: > 100 µM

Question: What about the GI50 ([15]; 786-0) of the same compound?
Answer: 4.68 µM

Question: What about the LC50 ([15]; 786-0) of the same compound?
Answer: 38 µM

Question: And the TGI ([15]; 786-0, read-out: pTGI (converted))?
Answer: 14.1 µM

Question: What about the GI50 [16] of the same compound?
Answer: 7.08 µM

Question: What about the LC50 [16] of the same compound?
Answer: 44.7 µM

Question: And the TGI ([16]; read-out: pTGI (converted))?
Answer: 19.5 µM

Question: What about the GI50 [17] of the same compound?
Answer: 4.17 µM

Question: What about the LC50 [17] of the same compound?
Answer: 50.1 µM

Question: What about the TGI ([17]; read-out: pTGI (converted)) of the same compound?
Answer: 15.1 µM

Question: What about the GI50 [18] of the same compound?
Answer: 4.57 µM

Question: And the CC50 ([18]; read-out: pLC50 (the source's name) (converted))?
Answer: 81.3 µM

Question: And the TGI ([18]; read-out: pTGI (converted))?
Answer: 18.2 µM

Question: What about the GI50 [19] of the same compound?
Answer: 12.3 µM

Question: And the LC50 [19]?
Answer: 51.3 µM

Question: And the TGI ([19]; read-out: pTGI (converted))?
Answer: 25.1 µM

Question: What about the GI50 [20] of the same compound?
Answer: 5.01 µM

Question: What about the LC50 [20] of the same compound?
Answer: 61.7 µM

Question: What about the TGI ([20]; read-out: pTGI (converted)) of the same compound?
Answer: 18.6 µM

Question: And the GI50 [21]?
Answer: 2.14 µM

Question: And the LC50 (concentration killing 50% of cells) [21]?
Answer: 53.7 µM

Question: What about the TGI ([21]; read-out: pTGI (converted)) of the same compound?
Answer: 14.5 µM

Question: What about the GI50 [22] of the same compound?
Answer: 5.01 µM

Question: And the LC50 [22]?
Answer: 42.7 µM

Question: And the TGI ([22]; read-out: pTGI (converted))?
Answer: 18.2 µM
